The nature of series [1]: Toxicity in sea urchin embryo assessed as induction of embryo death at early pluteus stage. The following applies: paracentrotus lividus.
The nature of series [2]: Growth inhibition of human NCI60 cells at 10 uM incubated for 48 hrs by sulforhodamine B assay relative to control. It counts as functional. To be noted: NCI60, 48 h, read-out: GI. The method in brief: (§1)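 NCI Developmental Therapeutics Program panel of sixty human tumour cell lines. Compounds were screened first at a single 10 μM dose (percent growth inhibition), and dose-response curves were run for active ligands. GI50 is the concentration giving 50% growth inhibition, reported as the mean across the 60 lines.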
On the technique in general: The SRB assay estimates cell density from bound dye.

For series [3], the system named is Paracentrotus lividus. Kind of series: Induction of microtubule destabilization in sea urchin embryo assessed as cleavage arrest exposed for 8 to 20 mins after fertilization and 45 to 55 mins before first mitotic cycle completion measured 2.5 to 5.5 hrs after fertilization. A digest of the protocol:
(§2)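 Gametes were obtained by intracoelomic injection of 0.5 M KCl, and eggs were fertilised in filtered seawater. Embryos were cultured at room temperature with paddle agitation (60 rpm), as a monolayer at up to 2000 embryos/mL. Eggs were exposed 8–20 min post-fertilisation to 2-fold decreasing concentrations (10 mM DMSO stock diluted 10-fold in EtOH). Cleavage was scored microscopically at 2.5–5.5 h. The read-out was the threshold concentration, in duplicate.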

Series [4] is described as follows: Toxicity in sea urchin embryo assessed as induction of embryo disintegration at early pluteus stage. To be noted: paracentrotus lividus.
A short description of series [5]: Growth inhibition of human NCI60 cells incubated for 48 hrs by sulforhodamine B assay. It counts as functional. To be noted: NCI60, 48 h. The method in brief:
as §1

Series [6] relates to Paracentrotus lividus. Kind of series: Induction of microtubule destabilization activity in sea urchin free-swimming blastulae assessed as embryo spinning measured after 0.25 to 20 hrs. To be noted: Blastula. The method in brief:
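Free-swimming blastulae just after hatching (8–10 h post-fertilisation) were cultured in filtered seawater at room temperature. They were treated with 2-fold decreasing concentrations (DMSO stock diluted 10-fold in EtOH; final DMSO ≤0.05%, EtOH ≤1%). Spinning and lack of forward movement were observed by light microscopy after 15 min to 20 h. The value is the effective threshold concentration, from duplicate measurements.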

Series [7] deals with Paracentrotus lividus. Kind of series: Induction of microtubule destabilization in sea urchin embryo assessed as cleavage alteration exposed 8 to 20 mins after fertilization and 45 to 55 mins before first mitotic cycle completion measured 2.5 to 5.5 hrs after fertilization. The method in brief: as §2
Series [8] has as its system Paracentrotus lividus. Put plainly: Induction of microtubule destabilization in sea urchin embryo assessed as formation of tuberculate eggs for 8 to 20 mins after fertilization and 45 to 55 mins before first mitotic cycle completion measured 2.5 to 5.5 hrs after fertilization. A digest of the protocol:
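Sea urchin gametes were obtained by intracoelomic 0.5 M KCl injection, and embryos were cultured in filtered seawater at room temperature at up to 2000 embryos/mL. Fertilised eggs were exposed to 2-fold decreasing concentrations from 10 mM DMSO stocks diluted 10-fold in 96% EtOH. Final DMSO was kept ≤0.05% and EtOH ≤1%. Microscopic scoring gave the EC, the threshold causing 100% cleavage alteration, in duplicate.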

Calls of active or inactive are those of the source. A value given as a limit tells only on which side of the number the result lay.

For the molecule `COc1ccc(C(=O)c2sc3nc(-c4cccs4)ccc3c2N)cc1OC`, the Activity result in series [1] and in series [4] was “Toxic” throughout. In addition, in series [2], the inhibition of growth at 10 µM is 52.6%. In addition, the figures for the EC with Paracentrotus lividus [3], in the series on Paracentrotus lividus [6] and with Paracentrotus lividus [7] were greater than 4 µM, greater than 4 µM and 4 µM, respectively. The molecule further returned a 50% growth inhibitory concentration (GI50) in series [5] of 6.31 µM.

For `Nc1c(C(=O)c2ccc(Cl)cc2)sc2nc(-c3cccs3)ccc12`, the Activity entry in series [1] and in series [4] was “Toxic” in each case. Also, the EC in the series with Paracentrotus lividus [3], with Paracentrotus lividus [6] and with Paracentrotus lividus [7] was greater than 4 µM each time.

On to `COc1ccc(C(=O)c2sc3nc4c(cc3c2N)CCCC4)cc1OC`, for which the result in the series with Paracentrotus lividus [8] was Active. The inhibition of growth at 10 µM in series [2] is 60.5%. For the same molecule, the EC with Paracentrotus lividus [3] is 4 µM; with Paracentrotus lividus [6], greater than 5 µM; in the series with Paracentrotus lividus [7], 0.5 µM. This molecule also came in with a GI50 in series [5] of 3.24 µM.

With `COc1ccc(C(=O)c2sc3nc(-c4cccs4)ccc3c2N)cc1`, the Activity entry in series [1] and in series [4] was “Toxic” each time. Also, the EC in the series with Paracentrotus lividus [3], with Paracentrotus lividus [6] and in the series with Paracentrotus lividus [7] was greater than 4 µM throughout.

In general, GI50 refers to the concentration giving 50% growth inhibition. Lower therefore signals greater sensitivity of the cells.

Source of the values: ChEMBL document CHEMBL3872268, “3-Amino-thieno[2,3-b]pyridines as microtubule-destabilising agents: Molecular modelling and biological evaluation in the sea urchin embryo and human cancer cells” (Bioorg Med Chem, 2017).
